Source: ChEMBL document CHEMBL4177755, “Combating Drug-Resistant Fungi with Novel Imperfectly Amphipathic Palindromic Peptides” (J Med Chem, 2018)
Values after ≈ are worked out from the molar mass of the structure shown. Active and inactive are the calls of the source. The calls are words filed in the database; no cut-off is given here.

Key:
Escherichia coli [1] = test: Antibacterial activity against Escherichia coli ATCC 25922 after 18 hrs in presence of 50% human heat-inactivated serum by broth dilution method; format: functional; details: ATCC 25922, 18 h
Escherichia coli [2] = test: Antibacterial activity against Escherichia coli ATCC 25922 after 18 hrs in presence of 25% human heat-inactivated serum by broth dilution method; format: functional; details: ATCC 25922, 18 h
[3] = test system: Staphylococcus epidermidis; test: Bactericidal activity against Staphylococcus epidermidis ATCC 12228; format: functional; details: read-out: MBC99.9
Outline: (§1)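 Wells from the 24 h, 37 °C MHB microdilution plates (bacteria at a final (0.5−1) × 10^5 CFU/mL; peptide diluted in 0.2% BSA) were plated on agar and incubated overnight. MBC is the lowest concentration killing >99.9% of cells. Each test was reproduced at least 3 times.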

Staphylococcus aureus [4] = test: Bactericidal activity against methicillin-resistant Staphylococcus aureus ATCC 4330; format: functional; details: read-out: MBC99.9
Outline: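 Bacteria at (0.5−1) × 10^5 CFU/mL in MHB were exposed to serially diluted peptide (0.2% BSA) for 24 h at 37 °C, then 50 μL aliquots were plated on agar overnight. MBC is the lowest concentration killing >99.9% of cells. At least 3 repeats.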

Escherichia coli [5] = test: Antibacterial activity against Escherichia coli ATCC 25922 after 18 hrs in presence of NH4Cl by broth dilution method; format: functional; details: ATCC 25922, 18 h
Escherichia coli [6] = test: Antibacterial activity against Escherichia coli ATCC 25922 after 18 hrs in presence of 12.5% human heat-inactivated serum by broth dilution method; format: functional; details: ATCC 25922, 18 h
Staphylococcus aureus [7] = test: Antibacterial activity against Staphylococcus aureus ATCC 25923 after 24 hrs; format: functional; details: ATCC 25923, 24 h
Outline: (§2)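 Modified NCCLS broth microdilution. Mid-log bacteria at (0.5−1) × 10^5 CFU/mL in MHB were mixed 1:1 with peptide serially diluted in 0.2% BSA and incubated 24 h at 37 °C. Absorbance was read at 492 nm; MIC is the lowest concentration inhibiting 95% of growth. At least 3 repeats.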

Salmonella typhimurium [8] = test: Bactericidal activity against Salmonella typhimurium ATCC 14028; format: functional, Salmonella enterica subsp. enterica serovar Typhimurium; details: Salmonella enterica, read-out: MBC99.9; outline: as §1
Staphylococcus aureus [9] = test: Antibacterial activity against methicillin-resistant Staphylococcus aureus ATCC 4330 after 24 hrs; format: functional; details: ATCC 4330, 24 h; outline: as §2
Lipid bilayer [10] = test: Binding affinity to phosphatidylglycerol/cardiolipin/phosphatidylethanolamine large unilamellar vesicle assessed as induction of calcein leakage at 2 to 32 uM after 15 mins by spectrofluorophotometric method
Outline: (§3)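 Large unilamellar vesicles were made from PG/CL/PE (2:1:7), PC/PE/PI/ergosterol (5:4:1:2) or PC/cholesterol (10:1), loaded with 70 mM calcein in Tris/NaCl/EDTA buffer at pH 7.4, frozen and thawed 20 times, and extruded through 100 nm filters. Free dye was removed by gel filtration, and peptide-induced calcein release was measured.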

Escherichia coli [11] = test: Antibacterial activity against Escherichia coli ATCC 25922 after 18 hrs in presence of ZnCl2 by broth dilution method; format: functional; details: ATCC 25922, 18 h
Escherichia coli [12] = test: Antibacterial activity against Escherichia coli ATCC 25922 after 18 hrs in presence of FeCl3 by broth dilution method; format: functional; details: ATCC 25922, 18 h
Escherichia coli [13] = test: Antibacterial activity against Escherichia coli ATCC 25922 after 18 hrs in presence of CaCl2 by broth dilution method; format: functional; details: ATCC 25922, 18 h
[14] = Bactericidal activity against Salmonella pullorum ATCC 7913; format: functional, Salmonella enterica subsp. enterica serovar Pullorum; details: Salmonella enterica, read-out: MBC99.9; outline: as §1
[15] = test system: Staphylococcus epidermidis; test: Antibacterial activity against Staphylococcus epidermidis ATCC 12228 after 24 hrs; format: functional; details: ATCC 12228, 24 h
Outline: (§4)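 Broth microdilution. Mid-log bacteria in MHB at a final (0.5−1) × 10^5 CFU/mL were mixed with equal volumes of peptide serially diluted in 0.2% BSA. Plates were incubated 24 h at 37 °C and read at A492. MIC is the lowest concentration inhibiting 95% of growth. Each test was repeated at least 3 times.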

Escherichia coli [16] = test: Antibacterial activity against Escherichia coli ATCC 25922 after 18 hrs in presence of MgCl2 by broth dilution method; format: functional; details: ATCC 25922, 18 h
Lipid bilayer [17] = test: Binding affinity to phosphatidylcholine/cholesterol large unilamellar vesicle assessed as induction of calcein leakage at 2 to 32 uM after 15 mins by spectrofluorophotometric method; details: 0.25 h; outline: as §3
Escherichia coli [18] = test: Antibacterial activity against Escherichia coli ATCC 25922 after 24 hrs; format: functional; details: ATCC 25922, 24 h; outline: as §4
Salmonella typhimurium [19] = test: Antibacterial activity against Salmonella typhimurium ATCC 14028 after 24 hrs; format: functional, Salmonella enterica subsp. enterica serovar Typhimurium; details: Salmonella enterica, ATCC 14028, 24 h; outline: as §4
Escherichia coli [20] = test: Antibacterial activity against Escherichia coli 1005 after 24 hrs; format: functional; details: Escherichia coli, 1005, 24 h; outline: as §4
Escherichia coli [21] = test: Antibacterial activity against Escherichia coli ATCC 25922 after 18 hrs in presence of NaCl by broth dilution method; format: functional; details: ATCC 25922, 18 h
Staphylococcus aureus [22] = test: Antibacterial activity against Staphylococcus aureus ATCC 29213 after 24 hrs; format: functional; details: ATCC 29213, 24 h; outline: as §2
Escherichia coli [23] = test: Bactericidal activity against Escherichia coli ATCC 25922; format: functional; details: read-out: MBC99.9; outline: as §1
Staphylococcus aureus [24] = test: Bactericidal activity against Staphylococcus aureus ATCC 29213; format: functional; details: read-out: MBC99.9; outline: as §1
Escherichia coli [25] = test: Bactericidal activity against Escherichia coli 1005; format: functional; details: read-out: MBC99.9; outline: as §1
[26] = Antibacterial activity against Salmonella pullorum ATCC 7913 after 24 hrs; format: functional, Salmonella enterica subsp. enterica serovar Pullorum; details: Salmonella enterica, ATCC 7913, 24 h; outline: as §4
Escherichia coli [27] = test: Antibacterial activity against Escherichia coli ATCC 25922 after 18 hrs in presence of KCl by broth dilution method; format: functional; details: ATCC 25922, 18 h
Staphylococcus aureus [28] = test: Bactericidal activity against Staphylococcus aureus ATCC 25923; format: functional; details: read-out: MBC99.9; outline: as §1

SMILES: O=C(O)c1cn(C2CC2)c2cc(N3CCNCC3)c(F)cc2c1=O [CIPROFLOXACIN]
- MIC (Escherichia coli [1]): 4 µM
- MIC (Escherichia coli [2]): 2 µM
- MBC [3]: 4 µM (≈ 1.33 µg/mL)
- MBC (Staphylococcus aureus [4]): 1 µM (≈ 0.331 µg/mL)
- MIC (Escherichia coli [5]): 2 µM
- MIC (Escherichia coli [6]): 2 µM
- MIC95 (Staphylococcus aureus [7]): 8 µM (≈ 2.65 µg/mL)
- MBC (Salmonella typhimurium [8]): 16 µM (≈ 5.3 µg/mL)
- MIC95 (Staphylococcus aureus [9]): 1 µM (≈ 0.331 µg/mL)
- Activity (Lipid bilayer [10]): inactive
- MIC (Escherichia coli [11]): 2 µM
- MIC (Escherichia coli [12]): 4 µM
- MIC (Escherichia coli [13]): 8 µM
- MBC [14]: 4 µM (≈ 1.33 µg/mL)
- MIC95 [15]: 2 µM (≈ 0.663 µg/mL)
- MIC (Escherichia coli [16]): 8 µM
- Activity (Lipid bilayer [17]): Not Active
- MIC95 (Escherichia coli [18]): 2 µM (≈ 0.663 µg/mL)
- MIC95 (Salmonella typhimurium [19]): 8 µM (≈ 2.65 µg/mL)
- MIC95 (Escherichia coli [20]): 2 µM (≈ 0.663 µg/mL)
- MIC (Escherichia coli [21]): 2 µM
- MIC95 (Staphylococcus aureus [22]): 4 µM (≈ 1.33 µg/mL)
- MBC (Escherichia coli [23]): 4 µM (≈ 1.33 µg/mL)
- MBC (Staphylococcus aureus [24]): 4 µM (≈ 1.33 µg/mL)
- MBC (Escherichia coli [25]): 4 µM (≈ 1.33 µg/mL)
- MIC95 [26]: 2 µM (≈ 0.663 µg/mL)
- MIC (Escherichia coli [27]): 2 µM
- MBC (Staphylococcus aureus [28]): 8 µM (≈ 2.65 µg/mL)
